Source: ChEMBL document CHEMBL3352115, “Discovery of APD334: Design of a Clinical Stage Functional Antagonist of the Sphingosine-1-phosphate-1 Receptor” (ACS Med Chem Lett, 2014)

Experiments:
[1] = Volume of distribution at steady state in dog at 1 mg/kg, iv; assay type: ADME, organism-based, Canis lupus familiaris; set-up: dose 1 mg/kg, route intravenous; conditions: in vivo, read-out: Vdss
[2] = Volume of distribution at steady state in monkey at 1 mg/kg, iv; assay type: ADME, organism-based, Macaca mulatta; set-up: dose 1 mg/kg, route intravenous; conditions: rhesus monkey, in vivo, read-out: Vdss
[3] = Ratio of drug level in brain to plasma of Sprague-Dawley rat at 14.5 ug/hr/kg dosed as constant infusion measured after 48 hrs; assay type: ADME, organism-based; conditions: iv, read-out: BPR
Summary of the method: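 Male Sprague–Dawley rats given 48 h constant infusion at 14.5 μg/h/kg; brain and plasma concentrations measured at 48 h to give B/P ratio.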

[4] = target: Sphingosine 1-phosphate receptor 1 (Homo sapiens, UniProt P21453); experiment: Agonist activity at human S1P1 receptor by beta-arrestin recruitment assay relative to S1P
Sequence of Sphingosine 1-phosphate receptor 1 (P21453 whole entry): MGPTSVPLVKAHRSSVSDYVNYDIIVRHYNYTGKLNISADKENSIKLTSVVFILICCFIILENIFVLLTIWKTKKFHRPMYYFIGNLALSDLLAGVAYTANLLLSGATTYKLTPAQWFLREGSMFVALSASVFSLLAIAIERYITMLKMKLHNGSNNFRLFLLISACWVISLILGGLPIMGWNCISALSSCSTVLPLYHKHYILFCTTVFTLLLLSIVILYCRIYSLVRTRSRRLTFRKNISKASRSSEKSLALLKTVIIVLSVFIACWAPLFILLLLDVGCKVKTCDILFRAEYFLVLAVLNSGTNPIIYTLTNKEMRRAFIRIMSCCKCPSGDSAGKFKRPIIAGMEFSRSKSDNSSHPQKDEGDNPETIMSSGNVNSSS

Rattus norvegicus = experiment: Effect on respiratory function in Sprague-Dawley rat up to 350 mg/kg; assay type: ADME, organism-based; set-up: dose 350 mg/kg; conditions: in vivo
Summary of the method: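 CNS (neurobehavioral) and respiratory safety studies in SD rats, doses up to 350 mg/kg.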

[5] = target: Voltage-gated inwardly rectifying potassium channel KCNH2 (Homo sapiens, UniProt Q12809); experiment: Inhibition of human ERG by patch clamp assay
Sequence of Voltage-gated inwardly rectifying potassium channel KCNH2 (Q12809 whole entry): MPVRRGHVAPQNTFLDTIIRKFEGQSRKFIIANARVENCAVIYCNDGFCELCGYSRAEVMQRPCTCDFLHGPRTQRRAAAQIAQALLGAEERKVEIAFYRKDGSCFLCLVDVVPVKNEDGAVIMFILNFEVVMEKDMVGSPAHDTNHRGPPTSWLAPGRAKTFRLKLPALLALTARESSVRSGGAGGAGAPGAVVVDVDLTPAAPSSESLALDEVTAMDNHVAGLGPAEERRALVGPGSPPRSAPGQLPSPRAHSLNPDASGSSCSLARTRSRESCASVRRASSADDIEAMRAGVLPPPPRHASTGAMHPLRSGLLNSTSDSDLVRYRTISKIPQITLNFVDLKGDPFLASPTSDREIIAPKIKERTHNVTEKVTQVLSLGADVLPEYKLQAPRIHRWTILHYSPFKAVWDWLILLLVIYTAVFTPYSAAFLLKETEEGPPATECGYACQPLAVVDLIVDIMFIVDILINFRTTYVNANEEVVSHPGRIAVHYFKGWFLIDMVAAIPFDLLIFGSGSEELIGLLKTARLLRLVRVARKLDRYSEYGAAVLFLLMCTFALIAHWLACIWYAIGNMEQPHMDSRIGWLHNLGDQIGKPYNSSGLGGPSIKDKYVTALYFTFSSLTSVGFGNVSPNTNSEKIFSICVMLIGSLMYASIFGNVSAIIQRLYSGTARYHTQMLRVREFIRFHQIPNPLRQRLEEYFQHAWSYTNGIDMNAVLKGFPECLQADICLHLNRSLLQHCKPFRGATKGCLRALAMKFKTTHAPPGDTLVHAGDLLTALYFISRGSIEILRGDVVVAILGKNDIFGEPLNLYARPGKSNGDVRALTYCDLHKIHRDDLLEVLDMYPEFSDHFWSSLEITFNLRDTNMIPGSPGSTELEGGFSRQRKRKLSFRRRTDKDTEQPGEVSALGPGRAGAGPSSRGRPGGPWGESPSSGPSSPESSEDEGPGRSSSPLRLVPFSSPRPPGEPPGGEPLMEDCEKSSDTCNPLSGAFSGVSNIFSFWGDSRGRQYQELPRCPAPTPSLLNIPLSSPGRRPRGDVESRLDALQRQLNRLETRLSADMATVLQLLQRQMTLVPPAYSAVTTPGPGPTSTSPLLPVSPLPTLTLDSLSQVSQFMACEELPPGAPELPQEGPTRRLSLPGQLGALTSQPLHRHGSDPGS

[6] = Volume of distribution at steady state in rat at 1 mg/kg, iv; assay type: ADME, organism-based; set-up: dose 1 mg/kg, route intravenous; conditions: in vivo, read-out: Vdss
[7] = target: Sphingosine 1-phosphate receptor 1 (Mus musculus) (UniProt O08530); experiment: Agonist activity at mouse S1P1 receptor assessed as cAMP accumulation by HTRF assay relative to S1P; assay type: functional
Sequence of Sphingosine 1-phosphate receptor 1 (Mus musculus) (O08530 whole entry): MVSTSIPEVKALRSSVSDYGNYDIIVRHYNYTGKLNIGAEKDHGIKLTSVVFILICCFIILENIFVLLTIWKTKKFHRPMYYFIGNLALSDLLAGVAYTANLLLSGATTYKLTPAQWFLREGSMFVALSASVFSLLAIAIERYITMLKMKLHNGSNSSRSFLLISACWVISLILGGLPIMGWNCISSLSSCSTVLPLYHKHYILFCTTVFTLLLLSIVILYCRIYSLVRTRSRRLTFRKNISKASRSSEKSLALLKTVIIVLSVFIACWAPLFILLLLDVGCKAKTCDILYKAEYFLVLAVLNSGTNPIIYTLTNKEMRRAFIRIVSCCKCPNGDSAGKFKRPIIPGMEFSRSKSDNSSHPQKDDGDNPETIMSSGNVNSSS
Summary of the method: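 HTRF cyclase (cAMP) functional assay at S1P1 of each species; EC50 taken as mean of three or more replicates; efficacy given as % agonism relative to S1P.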

[8] = Oral bioavailability in dog at 3 mg/kg; assay type: ADME, organism-based, Canis lupus familiaris; conditions: in vivo
[9] = Oral bioavailability in rat; assay type: ADME, organism-based; conditions: in vivo
[10] = Half life in human liver microsomes; assay type: ADME
Summary of the method: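 Stability on incubation with liver microsomes of each species; half-life reported.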

[11] = Tmax in monkey at 1 mg/kg, iv or 3 mg/kg, po; assay type: ADME, organism-based, Macaca mulatta; conditions: rhesus monkey, in vivo
[12] = Systemic clearance in monkey at 1 mg/kg, iv; assay type: ADME, organism-based, Macaca mulatta; set-up: dose 1 mg/kg, route intravenous; conditions: rhesus monkey, in vivo
[13] = Tmax in rat at 1 mg/kg, iv or 1 mg/kg, po; assay type: ADME, organism-based; conditions: in vivo
Canis familiaris = experiment: Effect on heart rate in telemeterized dog up to 40 mg/kg; assay type: ADME, organism-based, Canis lupus familiaris; set-up: dose 40 mg/kg; conditions: in vivo
Summary of the method: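 Telemeterized dogs dosed at levels up to 40 mg/kg; pulse pressure, heart rate, body temperature and ECG parameters monitored.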

O=C(O)C[C@H]1CCc2c1[nH]c1ccc(OCc3ccc(C4CCCC4)c(C(F)(F)F)c3)cc21 [ETRASIMOD]
Vd [1]: 0.609 L/kg | Vd [2]: 0.411 L/kg | Kp at 48 h [3]: 1.9 | Emax [4]: 110% | Activity (Rattus norvegicus): Non-toxic | IC50 [5]: > 30 µM | Vd [6]: 1.61 L/kg | Emax [7]: 95% | bioavailability [8]: 73.2% | bioavailability [9]: 54% | half-life [10]: > 1 h | Tmax [11]: 3.33 h | clearance [12]: 0.947 mL/min/kg | Tmax [13]: 7.33 h | Activity (Canis familiaris): Non-toxic
